ChEMBL document CHEMBL4680238, “Novel octapeptide-DTX prodrugs targeting MMP-7 as effective agents for the treatment of colorectal cancer with lower systemic toxicity” (Eur J Med Chem, 2020)
Residues, ends and D or L forms follow the SMILES beside them. *: point of attachment. X1 = CC(=O)O[C@@]12CO[C@@H]1C[C@H](O)[C@@]1(C)C(=O)[C@H](O)C3=C(C)[C@@H](OC(=O)[C@H](OC(=O)OCc4ccc(N*)cc4)[C@@H](NC(=O)OC(C)(C)C)c4ccccc4)C[C@@](O)([C@@H](OC(=O)c4ccccc4)[C@H]21)C3(C)C

How the values were obtained:
[1] = Apparent clearance in Sprague-Dawley rat assessed as docetaxel level at 5 mg/kg, iv measured up to 72 hrs by LC-MS/MS analysis; type: ADME, organism-based; conditions: in vivo
Procedure, shortened: (§1)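 Male SD rats (180-200 g), fasted 12 h with free water, n = 3 per group. Single tail-vein dose of 5 mg/kg in 0.5% DMSO/5% castor oil/5% ethanol/89.5% saline. Retro-orbital blood drawn 0.083-72 h with heparin. Plasma protein-precipitated with methanol containing paclitaxel internal standard, then analysed by LC-MS/MS. Parameters from non-compartmental analysis, mean ± SD. For the DTX group, parameters were calculated after converting dose to the molar equivalent of the prodrug.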

[2] = tested on: HCT-116; assay: Antitumour activity against human HCT-116 cells xenografted in BALB/c nude mouse assessed as tumour growth inhibition at 5.85 mg/kg, ip administered once for every 7 days for 14 days relative to control; type: functional; conditions: HCT-116, ip, 336 h, time 14 day, read-out: TGI
Procedure, shortened: (§2)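 Male BALB/c nude mice received s.c. HCT116 cells (2 × 10^6 in 0.2 mL PBS). Once tumours reached 100-200 mm3, mice were randomized into groups of six. Dosing was ip, 0.1 mL/10 g, once every 7 days, in DMSO 0.5%/castor oil 5%/ethanol 5%/saline 89.5%; vehicle controls got solvent. Caliper volume V = L×W²×0.52 read every 2-3 days. Tumours excised and weighed on day 14.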

[3] = tested on: HCT-116; assay: Antitumour activity against human HCT-116 cells xenografted in ip dosed BALB/c nude mouse assessed as tumour growth inhibition administered once for every 7 days for 14 days; type: functional, organism-based; conditions: time 14.0 day; procedure, shortened: as §2
[4] = tested on: HCT-116; assay: Cytotoxicity against human HCT-116 cells assessed as reduction in cell viability after 48 hrs by MTT assay; type: functional, cell-based; conditions: HCT-116, 48 h
Procedure, shortened: (§3)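 Cells seeded at 5000/well and precultured 1 day. HCT116 grown in McCoy's 5A + 10% FBS; SW620 and HEK293 in DMEM + 10% FBS; CCD18Co in DMEM + 15% FBS. Compounds from 0.1 M DMSO stocks were tested at 10^-10 to 10^-4 mol/L in sixplicate: HCT116 and HEK293 for 48 h, SW620 and CCD18Co for 72 h, at 37 °C, 5% CO2. MTT (5 mg/mL) added for 4 h, then A570 read; IC50 estimated.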

[5] = Drug uptake in BALB/c nude mouse xenografted with human HCT-116 cells assessed as drug level in spleen at 5 mg/kg, iv measured up to 24 hrs by LC-MS/MS analysis; type: ADME, organism-based; conditions: in vivo
Procedure, shortened: (§4)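 Male BALB/c nude mice bearing s.c. HCT116 tumours (200-300 mm3), 20 per group. Single tail-vein dose of 5 mg/kg. Five mice per group killed at 0.5, 4, 8 and 24 h and heart-perfused with PBS. Tissues homogenized in saline (4 µL/mg) and precipitated with methanol containing paclitaxel internal standard. Prodrug, released DTX and free DTX measured by LC-MS/MS.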

[6] = tested on: HCT-116; assay: Antitumour activity against human HCT-116 cells xenografted in BALB/c nude mouse assessed as tumour growth inhibition at 23.4 mg/kg, ip administered once for every 7 days for 14 days relative to control; type: functional; conditions: HCT-116, ip, 336 h, time 14 day, read-out: TGI; procedure, shortened: as §2
[7] = Drug uptake in BALB/c nude mouse xenografted with human HCT-116 cells assessed as drug level in kidney at 5 mg/kg, iv measured up to 24 hrs by LC-MS/MS analysis; type: ADME, organism-based; conditions: in vivo; procedure, shortened: as §4
[8] = tested on: SW-620; assay: Potency index, ratio of 4FDT IC50 to test compound IC50 for Cytotoxicity against human SW-620 cells; type: functional
[9] = Toxicity in BALB/c nude mouse xenografted with human HCT-116 cells assessed as necrosis in liver at 11.73 mg/kg, ip administered once for every 7 days for 14 days by H and E staining based assay; type: organism-based; conditions: in vivo, 336 h, time 14 day
Procedure, shortened: (§5)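 At the end of the 14-day ip xenograft study (HCT116, BALB/c nude), heart and liver were collected from vehicle and molar-equivalent dose groups. Tissues fixed in 10% formalin in PBS and stained with H&E. Liver examined at 400×, heart at 100×.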

[10] = Toxicity in BALB/c nude mouse xenografted with human HCT-116 cells assessed as reduction in body weight at 23.4 mg/kg, ip administered once for every 7 days for 14 days relative to control; type: organism-based; set-up: scale not given: the % may be the effect or the level left; conditions: in vivo, 336 h, time 14 day
Procedure, shortened: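 HCT116 s.c. xenografts in male BALB/c nude mice, n = 6 per group. Dosing was ip once every 7 days for 2 weeks in DMSO/castor oil/ethanol/saline; vehicle controls got solvent. Body weight recorded every other day or every three days. Weight loss taken at day 14. Mean ± SD.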

[11] = Drug uptake in BALB/c nude mouse xenografted with human HCT-116 cells assessed as drug level in liver at 5 mg/kg, iv measured up to 24 hrs by LC-MS/MS analysis; type: ADME, organism-based; conditions: in vivo; procedure, shortened: as §4
[12] = Half life of compound in PBS buffer at pH 7.4 at 50 ug/ml up to 72 hrs by RP-HPLC analysis; type: physicochemical; conditions: dose 50 µg/ml
[13] = Drug uptake in BALB/c nude mouse xenografted with human HCT-116 cells assessed as drug level in heart at 5 mg/kg, iv measured up to 24 hrs by LC-MS/MS analysis; type: ADME, organism-based; conditions: in vivo; procedure, shortened: as §4
[14] = Apparent clearance in Sprague-Dawley rat at 5 mg/kg, iv measured up to 72 hrs by LC-MS/MS analysis; type: ADME, organism-based; conditions: Sprague-Dawley, in vivo, read-out: CL(app) (converted); procedure, shortened: as §1
[15] = Half life in Sprague-Dawley rat plasma t 50 ug/ml up to 72 hrs by RP-HPLC analysis; type: ADME, cell-free; conditions: dose 50 µg/ml
[16] = AUC (0 to t) in Sprague-Dawley rat at 5 mg/kg, iv measured up to 72 hrs by LC-MS/MS analysis; type: ADME, organism-based; set-up: route intravenous, dose 5 mg/kg, time <=72; conditions: in vivo; procedure, shortened: as §1
[17] = Drug uptake in BALB/c nude mouse xenografted with human HCT-116 cells assessed as drug level in lung at 5 mg/kg, iv measured up to 24 hrs by LC-MS/MS analysis; type: ADME, organism-based; conditions: in vivo; procedure, shortened: as §4
[18] = Half life in Sprague-Dawley rat assessed as docetaxel level at 5 mg/kg, iv measured up to 72 hrs by LC-MS/MS analysis; type: ADME, organism-based; conditions: in vivo; procedure, shortened: as §1
[19] = tested on: CCD-18Co; assay: Cytotoxicity against human CCD-18Co cells assessed as reduction in cell viability after 72 hrs by MTT assay; type: cell-based; procedure, shortened: as §3
[20] = Toxicity in BALB/c nude mouse xenografted with human HCT-116 cells assessed as disordered myocardial fiber in heart at 11.73 mg/kg, ip administered once for every 7 days for 14 days by H and E staining based assay; type: organism-based; conditions: in vivo, 336 h, time 14 day; procedure, shortened: as §5
[21] = AUC (0 to infinity) in Sprague-Dawley rat at 5 mg/kg, iv measured up to 72 hrs by LC-MS/MS analysis; type: ADME, organism-based; set-up: route intravenous, dose 5 mg/kg, time <=72; conditions: Sprague-Dawley, in vivo; procedure, shortened: as §1
[22] = Toxicity in BALB/c nude mouse xenografted with human HCT-116 cells assessed as concentrated nucleus in liver at 11.73 mg/kg, ip administered once for every 7 days for 14 days by H and E staining based assay; type: organism-based; conditions: in vivo, 336 h, time 14 day; procedure, shortened: as §5
[23] = Half life in Sprague-Dawley rat at 5 mg/kg, iv measured up to 72 hrs by LC-MS/MS analysis; type: ADME, organism-based; conditions: in vivo; procedure, shortened: as §1

For `CC[C@H](C)[C@H](NC(=O)CNC(=O)[C@H](CCC(N)=O)NC(=O)[C@@H]1CCCN1C(=O)CNC(C)=O)C(=O)N[C@@H](C)C(=O)N[C@@H](CCSC)C(=O)N[C@@H](CCC(N)=O)C(=O)N[C@@H](CC(C)C)C(=O)Nc1ccc(COC(=O)O[C@@H](C(=O)O[C@H]2C[C@@]3(O)[C@@H](OC(=O)c4ccccc4)[C@@H]4[C@]5(OC(C)=O)CO[C@@H]5C[C@H](O)[C@@]4(C)C(=O)[C@H](O)C(=C2C)C3(C)C)[C@@H](NC(=O)OC(C)(C)C)c2ccccc2)cc1` (Ac-GPQGIAMQL-X1), the “CL(app)” value [1] was 316.3 mL/min/kg, the inhibition in vivo at 5.85 mg/kg [2] was 28.8% and the TGI [3] was “Dose-dependent effect”. For the same compound, the IC50 [4] was 9.1 nM, the Drug uptake [5] was “Active” and the inhibition in vivo at 23.4 mg/kg [6] was 56.1%. For the same compound, the Drug uptake [7] was “Active”, the “Ratio IC50” value [8] was 9 and the Activity [9] was “Non-Toxic”. For the same compound, the Activity [10] was 12.2%, the Drug uptake [11] was “Active” and the half-life at 50 ug/ml [12] was greater than 72 h. The Drug uptake [13] was “Active”, the clearance [14] was 9.33 mL/min/kg and the half-life at 50 ug/ml [15] was 24.2 h. For the same compound, the AUC(0-t) at 72 h [16] was 9070 ng·h/mL, the Drug uptake [17] was “Active” and the t1/2 [18] was 7.03 h. The IC50 [19] was greater than 200000 nM, the Activity [20] was “Non-Toxic” and the AUC(0-inf) [21] was 9240 ng·h/mL. The Activity [22] was “Non-Toxic” and the half-life [23] was 12.8 h.
